Results as given in paper PMC4976638 (Biochemistry, 2016).

What was measured:
apoE3 [1] = target: T1, apoE3 (Homo sapiens, UniProt P02649); assay: Quenching of ANS fluorescence, apoE3; type: binding; conditions: Apparent dissociation constant Kd, Using ANS, PBS pH 7.4, 25 °C
Procedure, shortened: (§1)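 Unlabelled apoE raises ANS fluorescence. Test compound was titrated stepwise into the apoE–ANS mixture after a 1 h room-temperature protein preincubation, and quenching of ANS fluorescence gave an apparent Kd. Buffer: 10 mM phosphate pH 7.4, 150 mM NaCl, 1 mM DTT, 1 mM EDTA, 25 °C.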

apoE4 [2] = target: apoE4 (Homo sapiens, UniProt P02649, C130R/S157C); type: binding
Procedure, shortened: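 Alexa488-maleimide labelled the apoE4 S139C mutant after 20 mM DTT reduction (1–2 h, 37 °C), with a 10-fold molar dye excess overnight at 4 °C (>90% labelling). Labelled protein was preincubated 1 h at room temperature, then titrated stepwise with test compound to follow fluorescence decrease. Unlabelled apoE3 was then added. Buffer: 10 mM phosphate pH 7.4, 150 mM NaCl, 1 mM DTT, 1 mM EDTA, 25 °C.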

apoE3 [3] = target: apoE3 (Homo sapiens, UniProt P02649, A303C); assay: Fluorescence of TMR-labeled apoE3; type: binding
Procedure, shortened: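 ApoE3 A285C was labelled with TMR maleimide (dye:protein 1:1; native Cys112 possibly also labelled). It was preincubated 1 h at room temperature, then titrated stepwise with test compound while fluorescence was monitored to derive an apparent Kd. Buffer: 20 mM HEPES pH 7.4, 150 mM NaCl, 1 mM DTT, 1 mM EDTA, 25 °C.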

apoE3 [4] = target: T1, apoE3; assay: Differential hydrogen-deuterium exchange MS, apoE3; type: binding
Procedure, shortened: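 ApoE3 stock (10 μM in PBS, 2 mM DTT) was incubated 2 h at 25 °C with test compound […]; controls had 2% DMSO. Exchange ran in D₂O PBS (pD 7.4, 25 °C, 30 s–30 min), with 1 μM apoE and 25 μM compound. Quench used fungal XIII/urea/formic acid on ice, then pepsin digestion, C18 LC and ESI-QTOF MS. Duplicates; 48 h back-exchange correction.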

apoE4 [5] = target: T2, apoE4 (Homo sapiens, UniProt P02649, C130R); assay: Analytical ultracentrifugation sedimentation velocity; conditions: 10 μM apoE4, 10 or 20 μM EZ-482, PBS
Procedure, shortened: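 Recombinant apoE4 was expressed in E. coli BL21(DE3) as a His-tagged thioredoxin fusion, cleaved with PreScission protease (leaving N-terminal Gly-Pro), and dialysed into PBS. For sedimentation velocity, 10 μM apoE4 was run with 0, 10 or 20 μM test compound in PBS in a double-sector centerpiece (1.2 cm path), with absorbance at 290 nm recorded in continuous mode.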

apoE4 [6] = target: T2, apoE4; assay: Differential hydrogen-deuterium exchange MS, apoE4; type: binding; conditions: 1 μM WT apoE4, 25 μM EZ-482, 25 °C
apoE4 [7] = target: T2, apoE4; assay: SYPRO Orange displacement titration, apoE4; type: binding; conditions: Apparent dissociation constant Kd, Using SYPRO Orange, PBS pH 7.4, 25 °C
Procedure, shortened: (§2)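 Adding apoE to SYPRO Orange increases its fluorescence and shifts the emission maximum to 575 nm. After a 1 h room-temperature protein preincubation, test compound was titrated stepwise and the decrease in SYPRO Orange fluorescence was fitted for an apparent Kd. Buffer: 10 mM phosphate pH 7.4, 150 mM NaCl, 1 mM DTT, 1 mM EDTA, 25 °C.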

Solubility in DMSO = type: physicochemical
apoE3 [8] = target: T1, apoE3; assay: SYPRO Orange displacement titration, apoE3; type: binding; conditions: Apparent dissociation constant Kd, Using SYPRO Orange, PBS pH 7.4, 25 °C
Procedure, shortened: as §2

apoE4 [9] = target: T2, apoE4; assay: Quenching of ANS fluorescence, apoE4; type: binding
Procedure, shortened: as §1

T2 sequence (P02649 19-317 C130R): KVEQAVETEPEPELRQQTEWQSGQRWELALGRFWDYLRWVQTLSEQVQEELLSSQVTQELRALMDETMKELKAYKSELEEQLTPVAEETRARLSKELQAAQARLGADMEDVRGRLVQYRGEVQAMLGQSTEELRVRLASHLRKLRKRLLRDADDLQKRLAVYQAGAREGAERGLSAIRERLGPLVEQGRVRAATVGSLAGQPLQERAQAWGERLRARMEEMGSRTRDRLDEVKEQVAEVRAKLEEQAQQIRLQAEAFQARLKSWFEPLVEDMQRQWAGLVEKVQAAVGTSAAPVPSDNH
T1 sequence (P02649 19-317): as the sequence (P02649 19-317 C130R) above, with R112C counted along it
apoE4 (Homo sapiens, UniProt P02649, C130R/S157C), sequence (P02649 19-317 C130R/S157C): as the sequence (P02649 19-317 C130R) above, with S139C counted along it
apoE3 (Homo sapiens, UniProt P02649, A303C), sequence (P02649 19-317 A303C): as the sequence (P02649 19-317 C130R) above, with R112C, A285C counted along it

Cn1nc(CC(=O)Nc2cc(S(=O)(=O)Nc3cccc(Cl)c3)ccc2O)c2ccccc2c1=O [EZ-482, N-{5-[(3-chlorophenyl)sulfamoyl]-2-hydroxyphenyl}-2-(3-methyl-4-oxo-3,4-dihydrophthalazin-1-yl)acetamide]
Kd (apoE3 [1]): 5.6 ± 0.7 µM | Kd (apoE4 [2]): 7.5 µM | Kd (apoE3 [3]): 7 ± 0.35 µM | N-terminal allosteric effect by HDX, apoE3 (apoE3 [4]; 1 μM WT apoE3, 25 μM EZ-482, 25 °C): apoE3 N-terminal remained unaffected | Binding site by HDX protection, apoE3 (apoE3 [4]; 1 μM WT apoE3, 25 μM EZ-482 or 1X SYPRO Orange, 25 °C): Large protection was observed only in the C-terminal domain (229–235/234–243 and 258–265) | Effect on distribution of apoE oligomers (apoE4 [5]): essentially unaffected | Binding site by HDX protection, apoE4 (apoE4 [6]): Large protection was observed only in the C-terminal domain (229–235/234–243 and 258–265) | Kd (apoE4 [7]): 7.6 ± 0.4 µM | Solubility in DMSO (Solubility in DMSO): reasonably soluble in DMSO | Kd (apoE3 [8]): 7.3 ± 0.53 µM | Kd (apoE4 [9]): 7.5 ± 1 µM
